The list is not random: actives were taken first. Their share in the collection is about 4.7%.
RGS4 act = RGS4 potentiation or activation; 310,000 tested, 0.92% active; B-score at 10 µM; HEK293 M3R/inducible RGS4, carbachol calcium flux Fluo4; active compounds read low;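 active means B-score of the integrated calcium signal more than 4 SD below the library mean, with starting fluorescence not abnormally high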;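 further: negative B-score means reduced calcium response which marks RGS4 activation or potentiation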
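Also added: carbachol at ECmax as muscarinic agonist stimulus; Assay system: HEK293 cells with stable M3R and inducible RGS4; Timing: overnight RGS4 induction, 30 min dye load 37 °C, 20 min compound RT; Measured by: Fluo4-AM (2 µM) calcium-flux fluorescence, kinetic read.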
MrgX1 PAM = human MrgX1 positive allosteric modulation, primary screen; B-score at 10 µM; MrgX1-HEK293, Fluo-4 calcium flux, FDSS; active compounds read high; AID 588675; Q96LB2; 310,000 tested, 0.63% active;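 active means plate-corrected calcium response at least 3 library SD above typical, normal starting fluorescence, not activating the receptor alone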;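 further: compound read alongside a low EC10 to EC30 dose of BAM8-22 agonist; peak minus trough fluorescence over baseline measured at the second addition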
Target sequence (Q96LB2 whole entry, looked up): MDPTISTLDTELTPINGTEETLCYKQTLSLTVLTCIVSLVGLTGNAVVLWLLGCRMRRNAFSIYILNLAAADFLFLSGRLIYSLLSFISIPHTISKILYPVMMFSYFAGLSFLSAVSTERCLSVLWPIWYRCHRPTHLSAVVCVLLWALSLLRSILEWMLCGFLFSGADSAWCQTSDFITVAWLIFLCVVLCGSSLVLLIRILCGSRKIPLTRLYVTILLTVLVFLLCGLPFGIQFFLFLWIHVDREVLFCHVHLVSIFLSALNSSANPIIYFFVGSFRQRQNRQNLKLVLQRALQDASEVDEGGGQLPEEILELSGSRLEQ
MrgX1 agonist = activates human MrgX1 receptor signaling; Q96LB2; MrgX1-HEK293 cells, Fluo-4 calcium fluorescence, agonist mode; active compounds read high; B-score at 10 µM; 310,000 tested, 0.44% active; AID 588627;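 active means calcium response B-score plate-corrected fluorescence ratio at least 3 library SD, with starting fluorescence B-score inside 5 SD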
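Test system: Stable human MrgX1 HEK293 cell line | Schedule: Overnight plating before 1 h dye loading | Read-out basis: Baseline-normalised fluorescence change ratio, B-scored | Detection: Kinetic calcium dye fluorescence, Fluo-4 NW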
RGS4 inh = human RGS4 inhibition | P49798 | HEK293 M3R/RGS4 inducible, Fluo-4 calcium flux; active compounds read high; triggered by carbachol at its EC20 | B-score at 10 µM | 310,000 tested, 0.45% active;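 active means B-score, a plate-corrected calcium signal, over three deviations above library mean, with baseline fluorescence within five deviations of library mean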;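 further: RGS4 expression induced by doxycycline in cells with stable M3 receptor; B-score is computed from the integrated fluorescence ratio over baseline after carbachol; higher B-score means a larger calcium signal and so more RGS4 inhibition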
Target sequence (P49798 whole entry, looked up): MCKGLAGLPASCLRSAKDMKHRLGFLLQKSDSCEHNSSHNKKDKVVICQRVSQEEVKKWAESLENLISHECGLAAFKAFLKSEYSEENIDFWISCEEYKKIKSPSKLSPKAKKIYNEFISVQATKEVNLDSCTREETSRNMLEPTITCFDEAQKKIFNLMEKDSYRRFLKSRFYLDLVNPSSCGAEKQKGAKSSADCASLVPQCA
Cl transport mod = KCC2 (human) Cl- transport modulation; KCC2 cells, thallium flux FluoZin-2 fluorescence; B-score of Tl+ flux slope (higher = more flux/activation; lower = inhibition) at 10 µM; 190,000 tested, 2.2% active; AID 1456;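 active means thallium flux slope and its plate-corrected score both differing from the plate sample mean at a set confidence after two filtering rounds, in either direction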;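 further: slope of fluorescence scaled to starting intensity during 10 to 20 s after thallium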
MrgX1 antag = antagonists of human MrgX1 receptor; Q96LB2; MRGX1-HEK293 calcium flux, Fluo-4, BAM8-22 antagonism; active compounds read low; B-score at 10 µM; 310,000 tested, 1.3% active; AID 588676;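 active means calcium-response B-score plate-corrected more than 3 library SD below zero, starting fluorescence within 5 deviations, no agonist response on first addition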;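 further: peak minus trough fluorescence over baseline after final BAM8-22 challenge near maximal dose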
RGS4 block valid = validation of RGS4 inhibitors; 1,700 tested, 65% active; HEK293 M3R/RGS4, carbachol calcium Fluo-4 fluorescence; carbachol added at its EC20; 0 = buffer wells, 100 = carbachol control; calcium response, % at 10 µM; shares compounds with RGS4 inh; AID 492999;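 active means duplicate-averaged calcium response above the buffer-only control mean plus 5 SD of those controls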;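 further: integrated fluorescence ratio F max minus min over baseline F0; higher response in RGS4-induced cells means RGS4 inhibition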
M3R Ca ctr = counter-screen for RGS4 inhibitors: effect in non-induced cells. HEK293 M3R non-induced, carbachol calcium Fluo-4; submaximal (EC20) carbachol stimulus; buffer wells 0%, carbachol control wells 100%. activity (percent), % at 10 µM. AID 493000. 1,900 tested, 20% active. shares compounds with RGS4 inh; call rule not given here;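 further: RGS4 induction absent so cells express M3R without RGS4; higher means more calcium signal and flags a non-specific hit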
RGS4 inh ctr2 = second RGS4 inhibitor counter-screen in uninduced cells lacking carbachol; shares compounds with RGS4 inh; HEK293 M3R/RGS4 non-induced, Fluo-4 calcium, no carbachol; normalised: buffer wells 0%, carbachol wells 100%; calcium response (agonist-mode artifact), % at 10 µM; 1,900 tested, 22% active; AID 493001;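 active means duplicate-averaged calcium rise in uninduced cells above buffer wells' mean plus 5 SD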
Of the large screens only hits and unclear results are named; the others gave an inactive call (follow-up assays come after a bar, where shown).

NC(=O)COC(=O)c1c2c(nc3ccccc13)CCC2	none
Cc1ccc(OCC(O)Cn2c3ccccc3c3ccccc32)cc1 (configuration not stated)	none (no result: Cl transport mod)
C[C@]12C(=O)N(c3cccc(Cl)c3)C(=O)N1[C@H]1c3ccccc3OC[C@@H]1[C@H]2c1ccccc1	RGS4 inh 5.96, MrgX1 antag -5.97 (no result: Cl transport mod) | RGS4 block valid 16.0% | M3R Ca ctr inactive | RGS4 inh ctr2 inactive
COc1ccc(-c2nsc3c(N4CCN(C(=O)c5ccco5)CC4)ncnc23)cc1	none | RGS4 block valid inactive | M3R Ca ctr inactive | RGS4 inh ctr2 inactive
C=CCN(CC=C)S(=O)(=O)c1ccc(NC(=S)NC(=O)c2ccc(-c3ccccc3)cc2)cc1	none
CC(=O)Nc1scc(C)c1-c1nc2ccccc2s1	none
O=C(NCc1ccc(F)cc1)c1ccc(S(=O)(=O)Nc2cccc(C(F)(F)F)c2)cc1	RGS4 inh 5.25 | RGS4 block valid 15.5% | M3R Ca ctr inactive | RGS4 inh ctr2 18.5%
CN(C)/C=N/c1nc2nccc(-c3ccccc3)n2n1	none
Cc1nn(CC(=O)N2CCOCC2)c(=O)c2nn(-c3ccccc3)c(C)c12	none (no result: Cl transport mod)
Cc1cccnc1NC(=O)C1c2ccccc2Oc2ccccc21	RGS4 inh 8.24 | RGS4 block valid 10.0% | M3R Ca ctr inactive | RGS4 inh ctr2 inactive
Cc1ccc2c(c1)N(CC(=O)NCC(C)c1ccccc1)C(=O)c1cccnc1O2 (configuration not stated)	none (no result: Cl transport mod)
O=C1Nc2ccccc2/C1=C/c1ccc([N+](=O)[O-])cc1	RGS4 inh 8.12 (no result: Cl transport mod) | RGS4 block valid inactive | M3R Ca ctr 30.0% | RGS4 inh ctr2 inactive
COc1ccc(S(=O)(=O)Cc2ccc(C(=O)NCc3ccccc3OC)o2)cc1	none (no result: Cl transport mod)
CCOC(=O)[C@@H]1[C@H]2COc3ccc(Br)cc3[C@@H]2N2C(=O)N(c3ccc(Br)cc3)C(=O)[C@]12C	none (no result: Cl transport mod)
Cc1ccc2nc(SCC(=O)NCc3ccc4c(c3)OCO4)nc(=O)n2c1	none (no result: Cl transport mod)
CCC(C(=O)N1CCOCC1)n1nc(C)c2c(C)n(-c3ccccc3)nc2c1=O (configuration not stated)	RGS4 inh 8.97 (no result: Cl transport mod) | RGS4 block valid 5.0% | M3R Ca ctr inactive | RGS4 inh ctr2 inactive
O=C(CN1C(=O)S/C(=C/C=C/c2ccccc2)C1=O)Nc1ccc(C(=O)O)cc1	RGS4 inh 4.7 | RGS4 block valid 7.0% | M3R Ca ctr inactive | RGS4 inh ctr2 inactive
CCCCC1=CC2=C(c3ccco3)C(=O)C(C)(OC(=O)c3ccc(OC)cc3)C(=O)C2=CN1CCc1ccccn1 (configuration not stated)	none | M3R Ca ctr 48.0% | RGS4 inh ctr2 inactive
CC(C)NC(=O)c1ccc(COc2cc(Cl)ccc2Cl)o1	none (no result: Cl transport mod)
CCOC(=O)C1CCN(C(=O)COC(=O)c2oc3ccccc3c2C)CC1	none (no result: Cl transport mod)
O=C(NCC(c1ccco1)N1CCN(c2ccccc2F)CC1)c1ccco1 (configuration not stated)	none (no result: Cl transport mod)
O=C(CCc1nc(-c2ccccc2)c(-c2ccccc2)o1)OCc1ccc(Cl)cc1	none
CCN(Cc1ccncc1)Cc1c(O)ccc2cc(Br)ccc12	RGS4 inh 4.8 (no result: MrgX1 PAM, MrgX1 agonist, MrgX1 antag) | RGS4 block valid inactive | M3R Ca ctr inactive | RGS4 inh ctr2 inactive
COC(=O)c1c(NC(=O)CC2SC(N)=NC2=O)sc2c1CCC(C(C)(C)C)C2 (configuration not stated)	RGS4 inh 12 | RGS4 block valid 43% | M3R Ca ctr inactive | RGS4 inh ctr2 inactive

High-throughput results: PubChem, several laboratories
